{
  "source": "ChEMBL document CHEMBL1142998",
  "about": "“Structure-activity relationship study of tricyclic necroptosis inhibitors” (J Med Chem, 2007)",
  "note": "Active and inactive are the calls of the source. The calls are words filed in the database; no cut-off is given here.",
  "data": [
    {"test_system": "L929", "experiment": "Inhibition of TNF alpha-induced necroptosis in mouse L929 cells assessed as cell viability at 30 uM after 24 hrs", "assay_type": "functional, cell-based", "in_short": "(§1)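 L929 cells, 100000 cells/mL, challenged with 10 ng/mL human TNF-α or 100 µM zVAD.fmk alongside compound at 30 µM or DMSO, 24 h, 37 °C, 5% CO2; final DMSO 0.5%, duplicates. Viability by luminescent ATP assay, corrected for nonspecific compound toxicity; mean % viability ± SD from two independent experiments.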", "values": [
      {"smiles": "CN1C(=O)N[C@H](Cc2c[nH]c3c(Cl)cccc23)C1=O", "note": "(racemic)", "Activity": "Active"},
      {"smiles": "COc1ccc([C@H]2[C@H]3CCc4ccc(OC)cc4C3=NN2C(C)=O)cc1", "Activity": "Active"}
    ]},
    {"test_system": "Jurkat", "experiment": "Inhibition of TNF alpha-induced necroptosis in FADD-deficient variant human Jurkat T cells assessed as cell viability after 24 hrs", "assay_type": "functional, cell-based", "in_short": "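FADD-deficient human Jurkat T cells at 500000 cells/mL exposed to 10 ng/mL human TNF-α plus compound at 11 concentrations (0.029–100 µM), each in duplicate, 24 h, 37 °C, 5% CO2; final DMSO 0.5%. ATP luminescence viability expressed relative to compound alone (TNF/compound signal ratio). EC50 from variable-slope sigmoid nonlinear regression; two independent experiments unless noted.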", "units": {"EC50": "µM"}, "values": [
      {"smiles": "COc1ccc2c(c1)C1=NN(C(C)=O)[C@@H](c3ccccc3OC)[C@H]1CC2", "EC50": "> 100"},
      {"smiles": "CN1C(=O)N[C@H](Cc2c[nH]c3c(Cl)cccc23)C1=O", "note": "(racemic)", "EC50": 0.21},
      {"smiles": "COc1ccc2c(c1)C1=NN(C(C)=O)[C@@H](c3ccc4c(c3)OCO4)[C@H]1CC2", "EC50": 2.6},
      {"smiles": "COc1ccc([C@H]2[C@H]3CCc4ccc([N+](=O)[O-])cc4C3=NN2C(C)=O)cc1", "EC50": 3.5},
      {"smiles": "COc1ccc([C@H]2[C@H]3CCc4ccccc4C3=NN2C(C)=O)cc1", "EC50": 0.84},
      {"smiles": "COc1ccc([C@H]2[C@H]3CCc4c(OC)cccc4C3=NN2C(C)=O)cc1", "EC50": "> 100"},
      {"smiles": "CCN1N=C2c3cc(OC)ccc3CC[C@@H]2[C@@H]1c1ccc(OC)cc1", "EC50": "> 100"},
      {"smiles": "CC(=O)N1N=C2c3cc(C)ccc3OC[C@@H]2[C@@H]1c1ccc(F)cc1", "EC50": 11.6},
      {"smiles": "COCC(=O)N1N=C2c3cc(OC)ccc3CC[C@@H]2[C@@H]1c1ccc(OC)cc1", "EC50": 0.44},
      {"smiles": "COc1ccc([C@H]2[C@H]3CCc4ccc(OC)cc4C3=NN2C(=N)N)cc1", "EC50": "> 100"},
      {"smiles": "COc1ccc([C@H]2[C@@H]3CCc4ccc(F)cc4C3=NN2C(C)=O)cc1", "EC50": 2.7},
      {"smiles": "COc1cc2c(cc1OC)C1=NN(C(C)=O)[C@@H](c3ccc(F)cc3)[C@H]1CC2", "EC50": "> 100"},
      {"smiles": "CC(=O)N1N=C2c3ccccc3CC[C@@H]2[C@@H]1c1ccc(F)cc1", "EC50": 5.4},
      {"smiles": "COc1ccc([C@H]2[C@H]3CCc4ccc(OC)cc4C3=NN2C(=O)COC(C)=O)cc1", "EC50": 3.1},
      {"smiles": "COc1ccc([C@H]2[C@H]3CCc4ccc(OCc5ccccc5)cc4C3=NN2C(C)=O)cc1", "EC50": 5},
      {"smiles": "COc1ccc2c(c1)CC[C@H]1C2=NN(C(C)=O)[C@H]1c1ccc(F)cc1", "EC50": "> 100"},
      {"smiles": "COc1ccc2c(c1)C1=NN(C(C)=O)[C@@H](c3ccc(F)cc3)[C@H]1CO2", "EC50": 4.8},
      {"smiles": "COc1ccc([C@H]2[C@H]3CCc4ccc(OC)cc4C3=NN2C(N)=S)cc1", "EC50": 8.8},
      {"smiles": "COc1ccc([C@H]2[C@H]3CCc4cccc(OC)c4C3=NN2C(C)=O)cc1", "EC50": "> 50"},
      {"smiles": "COc1ccc2c(c1)C1=NN(C(C)=O)[C@@H](c3ccc(F)cc3)[C@@H]1CC2", "EC50": 3.7},
      {"smiles": "COc1ccc([C@H]2[C@H]3CCc4ccc(OC)cc4C3=NN2C(N)=O)cc1", "EC50": 4.3},
      {"smiles": "COc1ccc([C@H]2[C@H]3C[C@H](N)c4ccc(OC)cc4C3=NN2C(C)=O)cc1", "EC50": 1.2},
      {"smiles": "COc1ccc([C@H]2[C@@H]3CCc4ccc([N+](=O)[O-])cc4C3=NN2C(C)=O)cc1", "EC50": "> 100"},
      {"smiles": "COc1ccc2c(c1)C1=NN(C(C)=O)[C@@H](c3ccc(OCc4ccccc4)cc3)[C@H]1CC2", "EC50": "> 100"},
      {"smiles": "CNC(=S)N1N=C2c3cc(OC)ccc3CC[C@@H]2[C@@H]1c1ccc(OC)cc1", "EC50": 7.9},
      {"smiles": "CCC(=O)N1N=C2c3cc(OC)ccc3CC[C@@H]2[C@@H]1c1ccc(OC)cc1", "EC50": 0.15},
      {"smiles": "COc1ccc2c(c1)C1=NN(C(C)=O)[C@@H](c3ccc(F)cc3)[C@H]1CC2", "EC50": 0.96},
      {"smiles": "COc1ccc2c(c1)C1=NN(C(C)=O)[C@@H](c3ccc([N+](=O)[O-])cc3)[C@H]1CC2", "EC50": 1.8},
      {"smiles": "COc1ccc2c(c1)C1=NN(C(C)=O)[C@@H](c3cccc(F)c3)[C@H]1CC2", "EC50": 0.68},
      {"smiles": "COc1ccc2c(c1)C1=NN(C(C)=O)[C@@H](c3ccc(O)cc3)[C@H]1CC2", "EC50": 5.9},
      {"smiles": "COc1ccc([C@H]2[C@H]3CCc4ccc(F)cc4C3=NN2C(C)=O)cc1", "EC50": 0.28},
      {"smiles": "COc1ccc([C@H]2[C@H]3CCc4ccc(OCCN5CCOCC5)cc4C3=NN2C(C)=O)cc1", "EC50": "> 50"},
      {"smiles": "COc1ccc([C@H]2[C@H]3CCc4ccc(OC)cc4C3=NN2C=O)cc1", "EC50": 0.92},
      {"smiles": "CC(=O)N1N=C2c3cc(O)ccc3CC[C@@H]2[C@@H]1c1ccc(O)cc1", "EC50": "> 100"},
      {"smiles": "COc1ccc2c(c1)C1=NN(C(C)=O)[C@@H](c3ccc(SC)cc3)[C@H]1CC2", "EC50": 1.1},
      {"smiles": "CC(=O)N1N=C2c3cc(C)ccc3OC[C@H]2[C@@H]1c1ccc(F)cc1", "EC50": "> 100"},
      {"smiles": "COc1ccc([C@H]2[C@H]3C[C@H](N(C)C)c4ccc(OC)cc4C3=NN2C(C)=O)cc1", "EC50": 5.1},
      {"smiles": "COc1ccc2c(c1)CC[C@@H]1C2=NN(C(C)=O)[C@H]1c1ccc(F)cc1", "EC50": "> 100"},
      {"smiles": "COc1ccc2c(c1)C1=NN(C(C)=O)[C@@H](c3ccc4c(c3)OCCO4)[C@H]1CC2", "EC50": 2.1}
    ]},
    {"test_system": "L929", "experiment": "Inhibition of zVAD.fmk-induced necroptosis in mouse L929 cells assessed as cell viability at 30 uM after 24 hrs", "assay_type": "functional, cell-based", "in_short": "as §1", "values": [
      {"smiles": "CN1C(=O)N[C@H](Cc2c[nH]c3c(Cl)cccc23)C1=O", "note": "(racemic)", "Activity": "Active"},
      {"smiles": "COc1ccc([C@H]2[C@H]3CCc4ccc(OC)cc4C3=NN2C(C)=O)cc1", "Activity": "inactive"}
    ]}
  ]
}
